Broadly, the IC50 is the concentration needed to halve the response being measured. The term clearance denotes the rate of elimination divided by the concentration. A lower clearance goes with inefficient removal. A word on the logD: it is the decadic logarithm of the distribution of all forms, ionised or not, between an organic phase and buffer at a given pH. A lower logD goes with lower lipophilicity. As a reminder, the half-life is how long it takes for the measured level to halve. Lower therefore signals rapid decline. Broadly, the bioavailability is the share of a dose that reaches the circulation, judged against a reference dose that is usually intravenous. A higher bioavailability goes with much systemic uptake.

The target of series [1] is Voltage-dependent calcium channel alpha2delta subunit (Sus scrofa, UniProt O77773). As to the kind of experiment: Displacement of [3H]gabapentin from calcium channel alpha2delta in pig cerebral cortex membrane after 30 mins. Format: cell membranes. For orientation: Loss of bound radioactivity is the signal in a displacement assay; it reports binding, not function.
Sequence of Voltage-dependent calcium channel alpha2delta subunit (O77773 whole entry): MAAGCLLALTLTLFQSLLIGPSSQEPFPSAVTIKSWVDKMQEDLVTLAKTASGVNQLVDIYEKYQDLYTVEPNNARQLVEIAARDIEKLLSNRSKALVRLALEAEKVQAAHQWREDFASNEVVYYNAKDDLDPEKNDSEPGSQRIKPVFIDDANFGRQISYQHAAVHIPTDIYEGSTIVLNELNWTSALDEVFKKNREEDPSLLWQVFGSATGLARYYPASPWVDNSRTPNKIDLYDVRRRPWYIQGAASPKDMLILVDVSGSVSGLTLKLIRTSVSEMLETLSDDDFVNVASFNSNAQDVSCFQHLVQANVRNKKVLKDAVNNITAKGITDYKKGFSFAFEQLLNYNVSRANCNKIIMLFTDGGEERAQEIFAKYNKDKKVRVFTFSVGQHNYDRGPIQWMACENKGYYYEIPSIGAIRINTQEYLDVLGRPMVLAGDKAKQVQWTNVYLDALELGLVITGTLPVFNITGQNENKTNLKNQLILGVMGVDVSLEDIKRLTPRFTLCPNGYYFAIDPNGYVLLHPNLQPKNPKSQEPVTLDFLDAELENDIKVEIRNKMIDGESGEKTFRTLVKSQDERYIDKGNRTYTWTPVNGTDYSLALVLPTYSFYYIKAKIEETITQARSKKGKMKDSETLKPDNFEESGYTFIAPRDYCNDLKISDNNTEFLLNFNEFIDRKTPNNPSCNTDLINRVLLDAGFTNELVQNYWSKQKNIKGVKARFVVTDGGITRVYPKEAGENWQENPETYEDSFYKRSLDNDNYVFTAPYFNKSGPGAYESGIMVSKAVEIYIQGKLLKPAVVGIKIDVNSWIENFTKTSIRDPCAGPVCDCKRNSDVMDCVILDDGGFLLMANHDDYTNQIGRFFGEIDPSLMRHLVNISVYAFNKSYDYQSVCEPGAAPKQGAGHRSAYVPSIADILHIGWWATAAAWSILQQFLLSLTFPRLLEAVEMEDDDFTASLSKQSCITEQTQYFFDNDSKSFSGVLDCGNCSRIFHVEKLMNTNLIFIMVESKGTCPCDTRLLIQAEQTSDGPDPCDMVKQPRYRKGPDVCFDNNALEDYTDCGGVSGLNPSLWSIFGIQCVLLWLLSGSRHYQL
Series [2] relates to Rattus norvegicus. Briefly: Analgesic activity in rat chronic constriction injury weight model assessed as inhibition of pain effect at 3 to 10 mg/kg, po. The format is functional, organism-based. The procedure, abridged: (§1)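 Rat sciatic-nerve chronic constriction model: loose ligatures placed around the sciatic nerve produce hypersensitivity in one hind paw. Weight borne on each hind paw is measured, and the read-out is the difference between the ipsilateral (affected) and contralateral (unaffected) paw.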

Series [3] in a line: Clearance in rat. To be noted: in vivo. The format is ADME, organism-based.
A short description of series [4]: Lipophilicity, log D at pH 7.4. To be noted: buffer. Format: physicochemical.
A short description of series [5]: Inhibition of L-type amino acid transporter expressed in CHO cells assessed as inhibition of [3H]leucine uptake. Format: cell-based.
The nature of series [6]: Elimination half life in rat. The format is ADME, organism-based. Conditions: in vivo.
Series [7] in a line: Bioavailability in rat. To be noted: in vivo. Format: ADME, organism-based.
The subject of series [8] is Rattus norvegicus. Briefly: Analgesic activity in intrathecally dosed rat chronic constriction injury weight model assessed as inhibition of pain effect. Format: functional, organism-based. The procedure, abridged: as §1

Activity calls are given as the source filed them. The calls are words filed in the database; no cut-off is given here. Where only a bound is given, the exact number is not on record here.

Consider `NC[C@@]1(CC(=O)O)C[C@H]2CCCC[C@H]2C1`, for which, in series [1], the IC50 is more than 10 µM.

As for `NC[C@]1(CC(=O)O)C[C@H]2CC[C@H]2C1`, in the series on Rattus norvegicus [2], the result was Active. Besides, the values for the concentration for half-maximal inhibition (IC50) in series [1] and in series [5] were 0.038 µM and 38 µM, respectively. The clearance in series [3] is 4.3 mL/min/kg. For the same compound, the logD in series [4] was -1. Further, in series [6], the half-life was 2.4 h. In series [7], this compound registered a bioavailability of 84%.

Consider `C[C@@H]1C[C@@](CN)(CC(=O)O)C[C@@H]1C`, for which the IC50 in series [1] amounted to 0.107 µM; in series [5] it was 7 µM. Consider `NCC1(CC(=O)O)CC2CCC2C1` (racemic), for which the IC50 in series [1] was found to be 2.9 µM. For `NC[C@]1(CC(=O)O)C[C@H]2CCC[C@H]2C1`, the IC50 in series [1] was 2.6 µM. As for `NC[C@]1(CC(=O)O)C[C@H]2CCC[C@H]21`, the result in the series on Rattus norvegicus [2] was Active. In addition, the IC50 in series [1] is 0.046 µM; in series [5], more than 10000 µM. In addition, the clearance in series [3] was 4.5 mL/min/kg. In series [4], this compound yielded a logD of -1. For the same compound, the half-life in series [6] is 2.3 h. The same compound yielded a bioavailability in series [7] of 100%. With `NC[C@@]1(CC(=O)O)C[C@@H]2CCC[C@@H]21`, the IC50 in series [1] worked out at 0.019 µM; in series [5], 6930 µM. Also, the outcome in the series on Rattus norvegicus [8] was Active. On to `NC[C@]1(CC(=O)O)CC2CCCC21` (mixture of isomers), for which the IC50 in series [1] worked out at 0.025 µM.

`NC[C@@]1(CC(=O)O)CC2CCCC21` (mixture of isomers): the IC50 in series [1] was determined as 2.8 µM. Same read-out and setting: then `NC[C@@]1(CC(=O)O)C[C@H]2CC[C@H]2C1`, with 0.332 µM; and `NCC1(CC(=O)O)CC2CCCC2C1` (racemic), with more than 10 µM; and `NC[C@]1(CC(=O)O)C[C@H]2CCCC[C@H]2C1`, with 0.72 µM. Same read-out and setting: for `NC[C@]1(CC(=O)O)CC2CCCCC21` (mixture of isomers) the value was 0.6 µM; for `NC[C@]1(CC(=O)O)CCC2CCCC21` (mixture of isomers), 7.18 µM. Same read-out and setting: then `NC[C@@]1(CC(=O)O)C[C@H]2CCC[C@H]2C1`, with more than 10 µM; and `NC[C@@]1(CC(=O)O)CC2CCCCC21` (mixture of isomers), with 3.09 µM. For `C[C@H]1CC(CN)(CC(=O)O)C[C@@H]1C` (relative stereo) [ATAGABALIN], the figures for the half-maximal inhibitory concentration (IC50) in series [1] and in series [5] were 0.022 µM and 10 µM, respectively. Consider `NCC1(CC(=O)O)CC2CCCCC2C1` (racemic), for which the IC50 in series [1] is more than 10 µM.

(Values after ChEMBL document CHEMBL1153228, “Synthesis and in vivo evaluation of bicyclic gababutins” (Bioorg Med Chem Lett, 2010).)
